{"source": "ChEMBL document CHEMBL1770147", "about": "“Synthesis and antifungal activity of functionalized 2,3-spirostane isomers” (2011)", "type_in_all_cases": "functional", "key": {"Nakaseomyces glabratus [1]": {"tested_on": "Nakaseomyces glabratus", "experiment": "Antifungal activity against Candida glabrata ATCC 48435 assessed as reduction in growth after 48 hrs by broth microdilution method relative to control", "in_short": "(§1)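 Growth was read as absorbance at 530 nm after incubation at 35 °C for 48 h. Percent reduction was calculated relative to control wells containing no antifungal, alongside a visual comparison of turbidity with those wells.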"}, "Cryptococcus neoformans [2]": {"tested_on": "Cryptococcus neoformans", "experiment": "Antifungal activity against Cryptococcus neoformans ATCC 36556 assessed as reduction in growth after 48 hrs by broth microdilution method relative to control", "in_short": "as §1"}, "Candida albicans [3]": {"tested_on": "Candida albicans", "experiment": "Antifungal activity against Candida albicans ATCC 10231 assessed as reduction in growth after 48 hrs by broth microdilution method relative to control", "in_short": "as §1"}, "Aspergillus fumigatus [4]": {"tested_on": "Aspergillus fumigatus", "experiment": "Antifungal activity against Aspergillus fumigatus ATCC 16424 reduction in growth after 48 hrs by broth microdilution method relative to control", "in_short": "as §1"}, "Aspergillus fumigatus [5]": {"tested_on": "Aspergillus fumigatus", "experiment": "Antifungal activity against Aspergillus fumigatus ATCC 16424 after 48 hrs by broth microdilution method", "conditions": "ATCC 16424, 48 h", "in_short": "(§2)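 Plates were incubated at 35 °C for 48 h. MIC was reported only where both criteria held: turbidity clearly lower than in control wells without antifungal on visual comparison, and growth reduced by more than 50% relative to those controls, measured as absorbance at 530 nm.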"}, "Candida albicans [6]": {"tested_on": "Candida albicans", "experiment": "Antifungal activity against Candida albicans ATCC 10231 after 48 hrs by broth microdilution method", "conditions": "ATCC 10231, 48 h", "in_short": "as §2"}, "Nakaseomyces glabratus [7]": {"tested_on": "Nakaseomyces glabratus", "experiment": "Antifungal activity against Candida glabrata ATCC 48435 after 48 hrs by broth microdilution method", "conditions": "ATCC 48435, 48 h", "in_short": "as §2"}, "Cryptococcus neoformans [8]": {"tested_on": "Cryptococcus neoformans", "experiment": "Antifungal activity against Cryptococcus neoformans ATCC 36556 after 48 hrs by broth microdilution method", "conditions": "ATCC 36556, 48 h", "in_short": "as §2"}}}
{"smiles": "CC(=O)O[C@H]1C[C@@H]2CC[C@@H]3[C@H](CC[C@]4(C)[C@@H]5[C@H](C[C@@H]34)O[C@]3(CC[C@@H](C)CO3)[C@H]5C)[C@@]2(C)C[C@@H]1O", "values": [{"measurement": "inhibition (INH)", "setting": "Nakaseomyces glabratus [1]", "result": "<25", "unit": "%"}, {"measurement": "inhibition (INH)", "setting": "Cryptococcus neoformans [2]", "result": "<25", "unit": "%"}, {"measurement": "inhibition (INH)", "setting": "Candida albicans [3]", "result": "<25", "unit": "%"}, {"measurement": "inhibition (INH)", "setting": "Aspergillus fumigatus [4]", "result": "<25", "unit": "%"}]}
{"smiles": "C[C@@H]1CC[C@@]2(OC1)O[C@H]1C[C@H]3[C@@H]4CC[C@H]5CC(=O)CC[C@]5(C)[C@H]4CC[C@]3(C)[C@H]1[C@@H]2C", "values": [{"measurement": "inhibition (INH)", "setting": "Nakaseomyces glabratus [1]", "result": "<25", "unit": "%"}, {"measurement": "inhibition (INH)", "setting": "Cryptococcus neoformans [2]", "result": "<25", "unit": "%"}, {"measurement": "inhibition (INH)", "setting": "Candida albicans [3]", "result": "<25", "unit": "%"}, {"measurement": "inhibition (INH)", "setting": "Aspergillus fumigatus [4]", "result": "<25", "unit": "%"}]}
{"smiles": "CC(=O)O[C@@H]1C[C@@]2(C)[C@@H](CC[C@@H]3[C@@H]2CC[C@]2(C)[C@@H]4[C@H](C[C@@H]32)O[C@]2(CC[C@@H](C)CO2)[C@H]4C)CC1=O", "values": [{"measurement": "inhibition (INH)", "setting": "Nakaseomyces glabratus [1]", "result": "<25", "unit": "%"}, {"measurement": "inhibition (INH)", "setting": "Cryptococcus neoformans [2]", "result": "<25", "unit": "%"}, {"measurement": "MIC50", "setting": "Aspergillus fumigatus [5]", "result": "> 128", "unit": "µg/mL"}, {"measurement": "MIC50", "setting": "Candida albicans [6]", "result": 32, "unit": "µg/mL"}]}
{"smiles": "C[C@@H]1CC[C@@]2(OC1)O[C@H]1C[C@H]3[C@@H]4CC[C@H]5C[C@@H](O)[C@H](O)C[C@]5(C)[C@H]4CC[C@]3(C)[C@H]1[C@@H]2C", "values": [{"measurement": "inhibition (INH)", "setting": "Nakaseomyces glabratus [1]", "result": "<25", "unit": "%"}, {"measurement": "inhibition (INH)", "setting": "Cryptococcus neoformans [2]", "result": "<25", "unit": "%"}, {"measurement": "inhibition (INH)", "setting": "Candida albicans [3]", "result": "<25", "unit": "%"}, {"measurement": "inhibition (INH)", "setting": "Aspergillus fumigatus [4]", "result": "<25", "unit": "%"}]}
{"smiles": "CC(=O)O[C@@H]1C[C@@H]2CC[C@@H]3[C@H](CC[C@]4(C)[C@@H]5[C@H](C[C@@H]34)O[C@]3(CC[C@@H](C)CO3)[C@H]5C)[C@@]2(C)C[C@@H]1O", "values": [{"measurement": "inhibition (INH)", "setting": "Nakaseomyces glabratus [1]", "result": "<25", "unit": "%"}, {"measurement": "inhibition (INH)", "setting": "Cryptococcus neoformans [2]", "result": "<25", "unit": "%"}, {"measurement": "inhibition (INH)", "setting": "Candida albicans [3]", "result": "<25", "unit": "%"}, {"measurement": "inhibition (INH)", "setting": "Aspergillus fumigatus [4]", "result": "<25", "unit": "%"}]}
{"smiles": "CC(=O)O[C@H]1C[C@@]2(C)[C@@H](CC[C@@H]3[C@@H]2CC[C@]2(C)[C@@H]4[C@H](C[C@@H]32)O[C@]2(CC[C@@H](C)CO2)[C@H]4C)C[C@H]1O", "values": [{"measurement": "inhibition (INH)", "setting": "Nakaseomyces glabratus [1]", "result": "<25", "unit": "%"}, {"measurement": "inhibition (INH)", "setting": "Cryptococcus neoformans [2]", "result": "<25", "unit": "%"}, {"measurement": "inhibition (INH)", "setting": "Candida albicans [3]", "result": "<25", "unit": "%"}, {"measurement": "inhibition (INH)", "setting": "Aspergillus fumigatus [4]", "result": "<25", "unit": "%"}]}
{"smiles": "C[C@@H]1CC[C@@]2(OC1)O[C@H]1C[C@H]3[C@@H]4CC[C@H]5C[C@@H](O)CC[C@]5(C)[C@H]4CC[C@]3(C)[C@H]1[C@@H]2C", "note": "[TIGOGENIN]", "values": [{"measurement": "inhibition (INH)", "setting": "Cryptococcus neoformans [2]", "result": "<25", "unit": "%"}, {"measurement": "MIC50", "setting": "Nakaseomyces glabratus [7]", "result": "> 62.5", "unit": "µg/mL"}, {"measurement": "MIC50", "setting": "Aspergillus fumigatus [5]", "result": 16, "unit": "µg/mL"}, {"measurement": "inhibition (INH)", "setting": "Candida albicans [3]", "result": "<25", "unit": "%"}]}
{"smiles": "CC(=O)O[C@@H]1C[C@@]2(C)[C@@H](CC[C@@H]3[C@@H]2CC[C@]2(C)[C@@H]4[C@H](C[C@@H]32)O[C@]2(CC[C@@H](C)CO2)[C@H]4C)C[C@H]1O", "values": [{"measurement": "MIC50", "setting": "Cryptococcus neoformans [8]", "result": 62.5, "unit": "µg/mL"}, {"measurement": "MIC50", "setting": "Nakaseomyces glabratus [7]", "result": 6.25, "unit": "µg/mL"}, {"measurement": "MIC50", "setting": "Aspergillus fumigatus [5]", "result": "> 128", "unit": "µg/mL"}, {"measurement": "MIC50", "setting": "Candida albicans [6]", "result": 16, "unit": "µg/mL"}]}
{"smiles": "CC(=O)O[C@H]1C[C@@]2(C)[C@@H](CC[C@@H]3[C@@H]2CC[C@]2(C)[C@@H]4[C@H](C[C@@H]32)O[C@]2(CC[C@@H](C)CO2)[C@H]4C)C[C@@H]1O", "values": [{"measurement": "inhibition (INH)", "setting": "Nakaseomyces glabratus [1]", "result": "<25", "unit": "%"}, {"measurement": "inhibition (INH)", "setting": "Cryptococcus neoformans [2]", "result": "<25", "unit": "%"}, {"measurement": "inhibition (INH)", "setting": "Candida albicans [3]", "result": "<25", "unit": "%"}, {"measurement": "inhibition (INH)", "setting": "Aspergillus fumigatus [4]", "result": "<25", "unit": "%"}]}
